Active and inactive are the calls of the source. The calls are words filed in the database; no cut-off is given here.
Test system: NCI-H1650
Test: Cytotoxicity against human NCI-H1650 cells assessed as growth inhibition after 48 hrs by MTT assay
Format: functional
How it was run: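 H1650 cells were exposed to drug for 48 h at five concentrations bracketing 1–40 μM in 10 μM steps, with MTT read-out. GI50 is given only where the data form a sigmoidal dose response.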

SMILES	GI50 (NCI-H1650, 48 h) [µM]	GI50
O=S(=O)(NC1CCC(=C2c3ccccc3CCc3ccccc32)CC1)c1ccc(Cl)cc1 (stereo unspecified)	20	–
O=S(=O)(NCCCN1c2ccccc2CCc2ccccc21)c1ccc(C(F)(F)F)cc1	14.3	–
CS(=O)(=O)c1ccc(S(=O)(=O)NCCCN2c3ccccc3CCc3ccc(Cl)cc32)cc1	15.1	–
O=S(=O)(NC1CCOC2(C1)c1ccccc1CCc1ccccc12)c1ccc(OC(F)(F)F)cc1 (stereo unspecified)	> 40	–
O=S(=O)(NC1CCC2(OC1)c1ccccc1CCc1ccccc12)c1ccc(OC(F)(F)F)cc1 (stereo unspecified)	13	–
CCCN1c2ccccc2Sc2ccc(Cl)cc21	–	inactive
O=C(NCCCN1c2ccccc2CCc2ccc(Cl)cc21)Nc1ccc(OC(F)(F)F)cc1	> 40	–
O=S(=O)(NCCCN1c2ccccc2CCc2ccc(Cl)cc21)C1CCCCC1	–	inactive
O=S(=O)(NCCN1c2ccccc2Sc2ccc(Cl)cc21)c1ccc(OC(F)(F)F)cc1	25	–
O=S(=O)(NCC/C=C1/c2ccccc2Sc2ccc(Cl)cc21)c1ccc(OC(F)(F)F)cc1	40	–
O=S(=O)(NCCCN1c2ccccc2CCc2ccccc21)c1ccc(-n2cccn2)cc1	> 40	–
CN(CCCN1c2ccccc2CCc2ccc(Cl)cc21)S(=O)(=O)c1ccc(OC(F)(F)F)cc1	–	inactive
Cc1ccc(S(=O)(=O)NCCN2c3ccccc3Sc3ccc(Cl)cc32)cc1	24.4	–
O=S(=O)(NCCCN1c2ccccc2CCc2ccccc21)c1ccc2c(c1)OCO2	–	inactive
Cc1nn(C)c(C)c1S(=O)(=O)NCCCN1c2ccccc2CCc2ccccc21	> 40	–
COC(=O)NCCN1c2ccccc2Sc2ccc(Cl)cc21	–	inactive

— ChEMBL document CHEMBL3611968, “Reengineered tricyclic anti-cancer agents” (Bioorg Med Chem, 2015)
